Screening results from PubChem.
Rows were chosen to be rich in hits. Some 2.1% of all compounds tested hit in one or more screens of this group.
Shn3 3UTR inh: reduction of Shn3 3'UTR firefly luciferase signal, primary screen, Schnurri-3 inhibitor project, cell-based, Clone20 osteoblasts, set 2. Clone20 osteoblast Shn3 3'UTR firefly luciferase, 24 h. inhibition, % at 12.5 µM. 360,000 tested, 0.52% active. AID 588674, 2011;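 active = mean inhibition of at least 75% with every replicate also reaching 75%; inconclusive = mean inhibition at least 75% but some replicate below; inactive = mean inhibition below 75%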
aSyn 5UTR inh: MLPCN primary screen, SNCA 5' untranslated region; alpha-synuclein 5'UTR reporter, inhibitor activity; inhibition, % (tested at 7.5 µM); 300,000 tested, 0.82% active; AID 1813, 2009; in the data active = inhibition above about 60%; inconclusive = no clear call, values can overlap the other calls;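 note: H4 neuroglioblastoma cells stably carrying SNCA 5'UTR luciferase fusion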
EWS-Fli inh: EWS/Fli-driven NR0B1 reporter inhibitors, primary screen, A673 cells, NR0B1 luciferase, luminescence, MLPCN library | viability-normalised | inhibition, % at 12.6 µM | 350,000 tested, 0.67% active | AID 651661, 2012;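 active = mean inhibition of at least 50% after viability correction, with every replicate also passing that limit; inconclusive = mean reaches 50% but only one of two replicates passes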;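 note: firefly luciferase signal divided by Alamar Blue viability fluorescence both relative to DMSO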
EBV LMP1 NFkB: EBV LMP1-driven NF-kappaB luciferase reporter inhibitors, primary screen, cell-based, luminescence, single point; LMP1-induced NF-kappaB luciferase reporter cells; inhibition, % at 12.5 µM; 350,000 tested, 0.69% active; AID 504558, 2011; in the data active = inhibition above about 41%; inconclusive = no clear call, values can overlap the other calls
FN deposition inh: inhibitors of fibronectin matrix deposition, primary screen, AH1F cells, Alexa488-fibronectin fluorescence, plate reader; AH1F fibroblasts, overnight; 350,000 tested, 0.086% active; inhibition, % at 12.6 µM;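 active = mean inhibition across replicates of 30% or more, regardless of how many single replicates reach that level; inconclusive = mean under 30% yet at least half of replicates reach 30%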
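Schedule: 1 h cell adhesion before compound, then overnight fibronectin incubation; test system: AH1F fibroblast monolayer depositing Alexa488-labelled fibronectin into matrix; quantity: 10000 AH1F cells per well; probe or stimulus: fluorescent fibronectin at 24 nM final; signal: fluorescence, ex 485 nm, em 525 nm; evaluation: percent inhibition as loss of matrix-bound fibronectin fluorescence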
PAX8 inh HTS: inhibitors of PAX8-driven TPO luciferase reporter, primary screen, RMG-I cells, single concentration; AID 652154, 2013; 360,000 tested, 1.2% active; SteadyGlo, 24 h; inhibition, % at 12.6 µM;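 active = mean replicate inhibition at least 60% with every replicate also reaching 60%; inconclusive = only one of the two criteria is met; inactive = mean below 60% and not all replicates reaching 60%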;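 note: luciferase light reporting Pax8 driven TPO promoter activity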
A number is an active result; n = inactive; u = inconclusive; x = no result given; ! = not confirmed by another sample.

SMILES | Shn3 3UTR inh | aSyn 5UTR inh | EWS-Fli inh | EBV LMP1 NFkB | FN deposition inh | PAX8 inh HTS
COc1cc(C)c(C(=O)CC(=O)c2c(C)cc(OC)cc2C)c(C)c1 | n | 72.2 | n | x | n | n
CCNC(=O)C[C@H]1CC[C@H]2[C@H](COc3ccc(NC(=O)c4cccc(C(F)(F)F)c4)cc3C(=O)N2C)O1 | x | x | n | x | n | n
O=C(C[C@@H]1CC[C@H]2[C@@H](COC[C@@H](O)CN2CC2CCCCC2)O1)NCc1ccc(F)cc1 | x | x | 70 | x | n | n
CCOCC(=O)NC1CCc2cc(OC(=O)COCC)c(OC)c(OC)c2-c2ccc(SC)c(=O)cc21 (stereo unspecified) | n | x | 53 | n | x | 91
C[C@H](CO)N1C[C@H](C)[C@H](CN(C)C(=O)c2ccncc2)Oc2cc(/C=C/c3ccccc3)ccc2S1(=O)=O | x | x | n | x | x | x
COC(=O)[C@H]1[C@H](CO)[C@H]2Cn3c(ccc(-c4ccccc4F)c3=O)[C@H]2N1Cc1ccccc1 | x | x | n | x | x | n
C[C@H]1CN([C@@H](C)CO)C(=O)Cc2cc(NC(=O)CCCCCC(=O)Nc3ccccc3N)ccc2O[C@@H]1CN(C)C(=O)Nc1cccc2ccccc12 | x | x | n | x | x | n
COc1ncccc1C(=O)NC1CCCc2c1cnn2-c1ccc(C)c(C)c1 (stereo unspecified) | n | n | n | n | 30.8 | n
CNC1CCc2cc(OC)c(OC)c(OC)c2-c2ccc(SC)c(=O)cc21 (stereo unspecified) | n | x | n | n | n | 72
COc1ccccc1C(=O)O/N=C(\N)c1ccccn1 | n | n | n | n | n | n
COc1ccccc1-c1cnc2c(c1)C(=O)N([C@@H](C)CO)C[C@@H](C)[C@H](CN(C)Cc1ccncc1)O2 | x | x | n | x | n | x
CC(=O)NC(c1ccc(C)cc1)c1cc([N+](=O)[O-])c2cccnc2c1O (stereo unspecified) | n | n | n | n | n | n
CCN(CC)CCOC(=O)CCc1cccc2ccccc12 | n | n | x | n | x | x
CN1c2ccc(-c3ccc(F)cc3)cc2[C@H]2[C@H](CCN2C(=O)c2cccnc2)[C@@H]1CO | x | x | n | x | n | n
CCCC(=O)Nc1ccc2c(c1)C(=O)N(C)[C@H]1CC[C@H](CC(=O)Nc3ccccc3F)O[C@@H]1CO2 | x | x | n | x | n | n
CCCCOC(=O)c1[nH]c2c(c1C)C(=O)CC(c1cc(OC)c(OC)c(OC)c1)C2 (stereo unspecified) | 82 | n | n | n | n | n
COc1ccc(NC(=O)Nc2ccc3c(c2)CC(=O)N([C@H](C)CO)C[C@H](C)[C@H](CN(C)C(=O)Nc2ccc(F)cc2)O3)cc1 | x | x | n | x | x | n
CCCNC(=O)N1CC2(C1)[C@H](c1ccccc1)[C@@H](CO)N2C(=O)c1ccncc1 | x | x | n | x | x | n
COc1ccccc1C1(CC(=O)O)CCOC(C)(C)C1 (stereo unspecified) | n | n | x | 68 | x | x
COc1ccc2c3c(n(C)c2c1)[C@H](CO)N(Cc1ccccc1F)CC31CCN(C(=O)C2CCC2)CC1 | x | x | n | x | x | x
COc1cc(/C=C2\CC(C(C)(C)C)C/C(=C\c3cc(OC)c(OC)c(OC)c3)C2=O)cc(OC)c1OC (stereo unspecified) | u | 80 | 82 | u | n | n
COC(=O)c1cc(S(=O)(=O)N2CCOCC2)c(Cl)cc1N1CCOCC1 | n | n | x | n | x | x
C[C@H]1CCCCO[C@H](CN(C)C(=O)Nc2ccc(C(F)(F)F)cc2)[C@@H](C)CN([C@@H](C)CO)C(=O)c2cc(NC(=O)Nc3ccc(C(F)(F)F)cc3)ccc2O1 | x | x | n | x | n | n
C[C@H](O)C#Cc1ccc2c(c1)O[C@@H](CN(C)Cc1ccc(-c3ccccc3)cc1)[C@H](C)CN([C@H](C)CO)S2(=O)=O | x | x | n | x | x | 94
Cc1noc(C)c1NC(=O)Nc1ccc2c(c1)C(=O)N([C@@H](C)CO)C[C@@H](C)[C@@H](CN(C)S(=O)(=O)c1ccccc1)OCCCC[C@H](C)O2 | x | x | n | x | n | n
SMILES | Shn3 3UTR inh | aSyn 5UTR inh | EWS-Fli inh | EBV LMP1 NFkB | FN deposition inh | PAX8 inh HTS
COc1ccc2c(c1)c(CC(=O)Nc1nnc(C3CC3)s1)c(C)n2C(=O)c1ccc(Cl)cc1 | n | n | n | 48 | n | n
CCOC(=O)C1=C(C)N(CCCC(=O)O)C(=O)NC1c1ccc2ccccc2c1 (stereo unspecified) | 86 | n | n | n | n | n
CCCC(=O)NC(c1ccc(C(C)C)cc1)c1ccc2cccnc2c1O (stereo unspecified) | 91 | 83 | n | 62 | n | 95
C[C@@H](NC(=O)[C@@H]1[C@@H](CO)[C@@H]2Cn3c(cccc3=O)[C@H]1N2Cc1cccnc1)c1ccccc1 | x | x | n | x | x | n
Cn1cnc(S(=O)(=O)N2CCN(c3ccccc3)CC2)c1 | n | n | n | n | 32.7 | n
O=C(Nc1ccc2oc(=O)ccc2c1)c1ccc(-c2cccc([N+](=O)[O-])c2)o1 | n | 92 | u | x | n | n
CC(C)C(Cl)=NOC(=O)Nc1ccc(F)cc1 | 99.0 | x | n | n | x | n
COc1ccc(-c2ccnc3cc(C(=O)O)nn23)cc1 | n | n | n | 57 | n | n
O=C(NCc1ccco1)C1CC(=O)N(c2cccc(Cl)c2)C1 (stereo unspecified) | n | n | n | 65 | n | n
C[C@@H](NC(=O)C[C@@H]1C[C@H]2c3cc(NC(=O)C4CCC4)ccc3O[C@H]2[C@H](CO)O1)c1ccccc1 | x | x | n | x | n | n
CC(C)C#Cc1cnc2c(c1)C(=O)N([C@@H](C)CO)C[C@H](C)[C@H](CN(C)C(=O)CCN1CCCCC1)O2 | x | x | n | x | n | x
C[C@H](CO)N1C[C@H](C)[C@@H](CN(C)Cc2ccccc2)Oc2ncc(Br)cc2C1=O | x | x | n | x | x | x
CN1CCN(C(=O)C[C@H]2CC[C@@H]3[C@@H](COc4ccc(NC(=O)c5ccc(F)c(F)c5)cc4C(=O)N3C)O2)CC1 | x | x | n | x | n | n
Cc1[nH]n(-c2ccccc2)c(=O)c1N=Nc1ccccc1O | 85 | u | n | n | n | 66
CC(C)CC(=O)NC(c1ccccc1Cl)c1c(O)ccc2ccccc12 (stereo unspecified) | n | n | x | n | n | n
O=C(N[C@@H]1CC[C@H](CC(=O)N2CCOCC2)O[C@@H]1CO)c1cccc(F)c1 | x | x | n | x | n | n
CC(C)CC#Cc1ccc2c(c1)O[C@@H](CN(C)C)[C@H](C)CN([C@H](C)CO)S2(=O)=O | x | x | n | x | n | x
CCN(CC)CCOC(=O)C(Cc1ccco1)Cc1cccc2ccccc12 (stereo unspecified) | x | 104.1 | n | n | n | n
C[C@H]1CN([C@@H](C)CO)C(=O)c2cc(-c3ccc(F)cc3)cnc2O[C@@H]1CN(C)S(C)(=O)=O | x | x | n | x | n | x
COC(=O)COc1ccc(/C=N/NC(=O)CN(c2ccccc2OC)S(=O)(=O)c2ccccc2)cc1 | n | n | n | n | n | 69.5
c1cnc2nc(-c3ccc4c(c3)OCO4)cn2c1 | n | n | n | n | n | n
